Hits are enriched below; roughly 4% of the tested compounds scored in any of these assays.
Arrestin-AP2 inh: inhibitors of human beta-arrestin and AP2 interaction | FITC-arrestin peptide / GST-AP2 beads, flow cytometry; AP2 beta2 appendage carries R879A mutation | inhibition, % at 10 µM | AID 504490 | hit rate 0.31% among 340,000;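 active means inhibition above a set limit, near 3 SD of compounds lacking own fluorescence, cut at about 54% in these data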;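 further: plate controls were DMSO wells for no effect and 5 µM unlabelled arrestin peptide for full effect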
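Material – AP2 appendage R879A on GSH beads · Buffer or medium – PBS with 0.05% Tween 20 and 0.1% BSA · Probe or stimulus – fluorescein-tagged arrestin peptide at 50 nM final · Incubation – compound with beads 12 min RT, then probe 1 h RT · Detection – high-throughput flow cytometry of beads, ex 488, em 535 nm · Evaluation – percent response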
H9c2 protect: protects H9c2 cardiomyocytes from peroxide injury | AID 588492 | H2O2 injury protection, ATPLite, 2 h | hit rate 0.63% among 360,000 | protection from H2O2 cell death, % at 20 µM;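 active means compounds giving at least 50% protection of heart cells from peroxide-induced death in the single-dose screen, raw or plate-pattern-corrected value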;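 further: 0% = DMSO wells with peroxide and 100% = DMSO wells without peroxide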
NR3A LBD binder: NR3A (human) ligand-binding domain modulation | NR3A LBD differential scanning fluorimetry, Tm shift; 0% = protein alone, 100% = glycine-bound protein | hit rate 2.5% among 340,000 | Tm shift relative to glycine control, % at 25 µM;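 active means melting temperature shift of at least 10% of the positive control shift, at one fixed dose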
SENP1 FRET inh: blocks the human SENP1 SUMO protease catalytic domain. recombinant SENP1 catalytic domain, CyPet-SUMO1-YPet FRET cleavage. inhibition, % at 10 µM. hit rate 0.21% among 360,000;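 active means inhibition at least 30% at 10 µM, raw YFP signal under a set limit, fluorescence ratio 0.5 to 1.5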;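 further: 0% = enzyme with DMSO and 100% = no enzyme wells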
Target sequence (Q9P0U3 419-644 limits assumed): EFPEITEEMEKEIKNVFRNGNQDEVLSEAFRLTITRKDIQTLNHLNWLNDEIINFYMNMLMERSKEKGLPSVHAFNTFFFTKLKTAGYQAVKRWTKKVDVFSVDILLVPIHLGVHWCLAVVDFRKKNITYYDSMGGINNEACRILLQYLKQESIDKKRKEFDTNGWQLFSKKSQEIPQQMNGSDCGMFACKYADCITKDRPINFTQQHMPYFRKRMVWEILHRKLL
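System: Recombinant human SENP1 catalytic domain, His6-tagged | Incubation: Enzyme reaction for 50 min at room temperature, dark | Medium: Tris pH 8 with BME, BSA, NP40 and catalase | Also added: 25 nM SUMO1 FRET substrate | Compound: 10 µM single point, 0.5% DMSO | Measured by: FRET fluorescence in CFP and YFP emission channels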
FAS-TE inh: inhibitors of human fatty acid synthase thioesterase domain. AID 602261. recombinant FAS-TE, OMFH fluorogenic substrate, fluorescence endpoint. hit rate 0.67% among 360,000. P49327. inhibition, % at 15 µM;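 active means compounds whose normalised, plate-corrected inhibition of enzyme fluorescence in the single-dose primary screen is 50% or more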;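 further: 0% = DMSO with enzyme and 100% = substrate without enzyme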
hiPSC survival: hiPSC single-cell survival enhancement; ATPlite luminescence; 100% = ROCK inhibitor wells, 0% = DMSO; survival enhancement, % at 20 µM; hit rate 0.044% among 360,000; in the data active means survival enhancement above about 18%;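 further: cells exposed to compounds for 16 hours before the ATP read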
* hit, by the source's call; nt = no result shown.

SMILES	Arrestin-AP2 inh	H9c2 protect	NR3A LBD binder	SENP1 FRET inh	FAS-TE inh	hiPSC survival
Cc1oc(-c2ccccc2)cc1C(=O)Nc1ccccc1	21	2	4	2	12	1
CC(C)CNc1nnnc2c1sc1nc(N3CCOCC3)c3c(c12)CC(C)(C)SC3	0	25	-1	-31	27	0
CNc1nc2c3ccccc3n(C(C)=O)c2s1	16	1	18*	0	-2	-3
O=C(Nc1ccc(-c2nc3ccccc3[nH]2)cc1)c1ccc2c(c1)OCO2	1	-17	30*	2	1	-2
CC1(C(=O)Nc2cnc3ccccc3c2)CCN1Cc1ccccc1Cl (stereo not drawn)	nt	-5	nt	0	24	-3
O=C(N/N=C/C(Br)=C\c1ccccc1)c1ccc2nc[nH]c2c1	-1	3	15*	0	-10	-2
COc1ncnc2c1ncn2CCCNC1CCN(Cc2ccccc2)CC1	nt	-2	nt	-1	-4	1
O=C(Oc1ccc2c(-c3ccccc3)cc(=O)oc2c1)C1CCCCC1	24	88*	-1	-30	21	-1
CNc1ncnc2c1ncn2[C@H]1CN(Cc2ccc(-c3ccccc3)cc2)C[C@@H](CO)O1	nt	-3	nt	-2	-3	-2
CCCC(=O)C1=C(O)C(C(=O)OC)C(C)(C)CC1=Nc1ccc(N)cc1 (stereo not drawn)	-5	14	-2	-1	-11	-1
O=C(Nc1nccs1)c1csc([C@H]2C[C@H](O)[C@@H](CO)O2)n1	nt	-2	nt	3	-4	-2
Cc1[nH]n(-c2ccccc2)c(=S)c1C=Nc1ccc([N+](=O)[O-])cc1	4	25	23*	1	-9	2
COc1ccc(CCN(C)Cc2nc(-c3cnccn3)no2)cc1OC	35	8	-1	-1	-7	0
Nc1ccc(-c2nc3c(Cl)cc(N)cc3[nH]2)cc1	40	42	10*	-8	-4	1
c1ccc(-c2cn3c(n2)-c2ccccc2C3)cc1	-4	-10	13*	-1	-10	-3
COCCn1nnnc1C(C(C)C)N(Cc1cccnc1)Cc1cc2cc(OC)ccc2[nH]c1=O (stereo not drawn)	8	61*	-6	-16	-7	9
O=C(/C=C/c1ccccc1)NC(NC(=S)Nc1ccc(Cl)cc1Cl)C(Cl)(Cl)Cl (stereo not drawn)	2	-26	20*	-6	12	4
COc1cc(CNc2ccc(N3CCCC3)cc2)cc(Cl)c1OC	46	-21	0	-38	12	-1
O=[N+]([O-])c1ccc(-c2nc(NCc3cccnc3)c3ccccc3n2)cc1	5	-5	37*	-2	17	0
CCOC(=O)[C@H]1[C@H]2COc3ccc(Br)cc3[C@@H]2N2C(=O)CN(Cc3ccccc3)C(=O)[C@@]12C	-3	1	2	0	12	-3
COCc1ccc(C(=O)N2CCCC(N3CCN(c4ccccc4C)CC3)C2)s1 (stereo not drawn)	2	0	-1	1	1	-1
CC(=O)Nc1ccc(Nc2cc(C)nc3c(-c4ccccc4)c(C)nn23)cc1	10	2	-1	1	-3	1
C[C@@H]1CN([C@@H](C)CO)C(=O)c2cc(Br)cnc2O[C@@H]1CN(C)Cc1cncnc1	nt	16	nt	0	-8	-2
O=C(N/N=C/c1ccccn1)c1cc(-c2ccc(Cl)s2)[nH]n1	-2	59*	6	-6	-4	-1
O=C(CN1C(=O)/C(=C2/SC(=S)N(CCS(=O)(=O)O)C2=O)c2ccccc21)Nc1cccc(C(F)(F)F)c1	-7	1	8	0	5	-2
SMILES	Arrestin-AP2 inh	H9c2 protect	NR3A LBD binder	SENP1 FRET inh	FAS-TE inh	hiPSC survival
Oc1c(C=Nc2ccc(Cl)cn2)sc2ccccc12	2	-24	11*	-71	-4	-1
CC(=O)N1CCN(S(=O)(=O)c2cccc(C(=O)OCC(=O)N(Cc3ccccc3)C(C)(C)C)c2)CC1	36	4	0	1	5	0
Oc1c(Br)cc(Br)cc1CNc1nccs1	10	-12	-2	8	6	0
Cc1cccc(CN2CCN([C@@H]3CS(=O)(=O)N[C@H]3COCc3ccccc3)CC2)c1	nt	3	nt	-7	-2	0
CC1=C(C(=O)N2CCOCC2)CC(CC(=O)NC2CCCCC2)C(=O)N1CCCN1CCCC1=O (stereo not drawn)	nt	1	nt	-1	-7	7
CCOC(=O)c1ccc2nc(Nc3nc4ccc(F)cc4s3)sc2c1	5	-16	28*	-22	-2	0
Cc1nonc1CN(C)C(=O)CC1C(=O)NCCN1Cc1ccccc1F (stereo not drawn)	27	-1	11*	-7	-3	2
O=C(O)c1ccc(C=NN=C2c3ccccc3-c3ccccc32)cc1	0	-3	28*	2	8	5
COc1cc(/C=N/NC(=O)c2cc(-c3ccc4c(c3)OCO4)n[nH]2)ccc1O	3	74*	28*	1	-6	-2
C/C(=N/Nc1ccc([N+](=O)[O-])cc1)c1c[nH]c2ccccc12	-6	-14	29*	-19	39	0
CCc1nc2ccc(C(=O)Nc3ccc(OC)c(OC)c3)cn2c1N(C)CCC(C)C	nt	-5	nt	-2	9	3
Cc1ccc(N2C(=O)N3[C@H](c4ccc(Br)cc4)[C@@H]4C(=O)N(C(C)(C)C)C(=O)[C@@H]4[C@]3(C)C2=O)cc1	5	-2	-12	-6	33	-1
O=S(=O)(c1ccc(NC(=S)NCCc2ccccc2)cc1)N1CCOCC1	-7	-8	24*	1	3	1
COc1cc(CN2C[C@@H](CO)O[C@@H](n3cnc4c(N5CCCC5)ncnc43)C2)cc(OC)c1OC	nt	-2	nt	-1	-5	2
Cc1cc(C)c2sc(NC(=O)c3ccc([N+](=O)[O-])o3)nc2c1	-6	-5	15*	-2	7	0
O=C(c1cc2ccccc2o1)N1CCN(Cc2nc3ccccc3s2)CC1	nt	-4	nt	1	-8	0
COc1ccc(Cl)cc1-c1nc(-c2ccc(NC(=O)c3cccs3)cc2)no1	1	56*	35*	2	12	0
Cc1cc2oc(C(=O)Nc3ccc(S(N)(=O)=O)cc3)c(C)c2cc1Cl	-21	-20	24*	3	2	0
COc1cccc(C(=O)c2ccccc2C(=O)O)c1	nt	2	nt	1	-3	1
Cc1ccc(/C=C/C(=O)c2ccccc(=O)c2O)cc1C	-3	75*	-1	-69	8	1
CCOC(=O)C(=O)N(C)c1c(CC)nc2c(OCCC3CCCCC3)cccn12	nt	2	nt	1	8	-2

Screens as filed in PubChem BioAssay.
